# Bioassay records from PubChem BioAssay.
# S100A4 MyoIIA – inhibitors of human S100A4 binding to myosin IIA peptide; P26447; S100A4/TAMRA-MyoIIA peptide fluorescence polarization; inhibition, % at 10.7 µM; 360,000 compounds, 0.14% hits; AID 652163;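 active = mean inhibition of at least 70% across replicates, with every replicate also reaching that level; inconclusive = mean inhibition reaches 70% but some replicates fall short; inactive = mean inhibition below 70%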
# Target sequence (P26447 whole entry, looked up): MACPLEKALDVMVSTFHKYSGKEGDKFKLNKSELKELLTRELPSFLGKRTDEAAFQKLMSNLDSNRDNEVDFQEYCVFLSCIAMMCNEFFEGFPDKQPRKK
#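 Material: human S100A4 monomer with TAMRA-labelled myosin IIA peptide; buffer or medium: HEPES pH 7.2 with CaCl2, KCl, NaCl, DTT, Triton; compound dosing: one concentration per compound; schedule: 5 min incubation before reading; benchmarks: neutral control DMSO, positive control TFP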
# FN deposit inh – fibronectin deposition inhibition. inhibition, % at 12.6 µM. 350,000 compounds, 0.086% hits. AH1F fibroblasts, Alexa488-fibronectin deposition fluorescence, overnight. AID 743247;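 active = mean inhibition across replicates of 30% or more, regardless of how many single replicates reach that level; inconclusive = mean under 30% yet at least half of replicates reach 30%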;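 also: positive control wells lacked labelled fibronectin entirely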
#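 Material: AH1F fibroblast monolayer depositing Alexa488-labelled fibronectin into matrix | Input: 10000 AH1F cells/well | Medium: DMEM plus 2% serum, read in PBS | Reagent: Alexa488-fibronectin, 24 nM final in well | Compound dosing: One dose per compound, pinned | Schedule: 1 h adhesion, overnight exposure | Measured by: Fluorescence at 485 nm excitation, 525 nm emission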
# Ecoli rRNA inh – inhibits bacterial ribosomal RNA function over humanized ribosomes. E. coli WT GFP vs humanized-ribosome RFP mutants, fluorescence, 24 h; active compounds read low; DMSO median 0, no signal -100. GFP signal change (wild-type ribosome), % (test concentration not listed). 350,000 compounds, 1.6% hits. AID 720706;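 active = significant combined selectivity score with lowered wild-type GFP, culture density cut under 30%, mutant RFP and density less affected; inactive = any of these conditions unmet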
# HIV Env fusion – HIV envelope-mediated fusion inhibition; HeLa-JRFL Env/CEM21 cell fusion, luciferase; inhibition, % at 12.3 µM; 360,000 compounds, 1.1% hits;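 active = mean replicate inhibition score of at least 50 and every replicate individually at or above 50; inconclusive = only one of the two criteria met; inactive = mean below 50 and not all replicates reaching 50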;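 also: 0% = plate neutral controls and 100% = maraviroc near 300 nM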
# Vif inh – blocks HIV Vif function; 340,000 compounds, 0.35% hits; AID 602346; HEK293T cells, Vif self-association by quenched fluorescence, imaging, 24 h; inhibition, % at 7.49 µM; in the data active = inhibition above about 50%, passing the limit was not always enough; inconclusive = no clear call, values can overlap the other calls; inactive = below about 31%
# miR122 inh – miR-122 inhibition in Huh7 cells; Huh7 miR-122 Renilla luciferase sensor, 48 h; neutral wells = 0, positive control = 100; 340,000 compounds, 0.3% hits; AID 602342; activation (reporter increase), % at 12.5 µM;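 active = mean replicate activation score at least 90 and every replicate individually at or above 90; inconclusive = only one of the two criteria met; inactive = neither criterion met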;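 also: higher luciferase means less miR-122 activity so hits act as miR-122 inhibitors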
# Numbers without * were called inactive; ? = inconclusive; · = not tested or not shown; ! = not confirmed by another sample; [ ] = another dose, or the depositor's remark. Rows were chosen to be rich in hits. Some 2.6% of all compounds tested hit in one or more screens of this group.
SMILES,S100A4 MyoIIA,FN deposit inh,Ecoli rRNA inh,HIV Env fusion,Vif inh,miR122 inh
Cc1onc(-c2ccccc2)c1C(=O)N1CCN(S(=O)(=O)c2ccc(OC(F)(F)F)cc2)CC1,-2.7,-6.0,1.5,1.7,-4.0,·
Cc1nn(Cc2c(F)c(F)c(F)c(F)c2F)c(C)c1NC(=O)c1ccc(COc2ccccc2Cl)o1,·,8.8,·,66.1*,-17.8,-24.7
CCOC(=O)Cn1nnnc1CN(Cc1cccs1)Cc1cc2cc(C)ccc2[nH]c1=O,·,4.0,·,31.2,-0.4,·
CCc1nnc(NC(=O)CSc2nnc(-c3ccccc3O)o2)s1,-4.0,4.2,-26.5*,7.0,-10.0,7.0
COC(=O)CN1C(=S)N(c2ccc(Cl)cc2)C(=O)C1CC(=O)Nc1ccc(Cl)cc1 (stereo unspecified),·,·,·,·,-2.8,-2.5
CC(C)c1ccc(NS(=O)(=O)c2ccc(-n3cccn3)cc2)cc1,17.6,4.9,1.7,20.7,-1.7,21.1
Cc1ccc(C(O)c2ncc(-c3cccc4ccccc34)[nH]2)cc1F (stereo unspecified),-4.2,30.2*,-29.9,-3.4,-8.2,1.3
C[C@@H]1CN([C@@H](C)CO)C(=O)c2cccc(NC(=O)c3ccncc3)c2O[C@H]1CN(C)Cc1ccc(C(F)(F)F)cc1,1.4,15.4,-12.9,36.1[16.7 µM],·,33.6[16.7 µM]
N#CC(CCc1ccc([N+](=O)[O-])cc1)(CCc1ccc([N+](=O)[O-])cc1)C(N)=O,9.7,5.4,-19.3*,·,12.0,-5.2
C[C@H](CO)N1C[C@H](C)[C@@H](CN(C)S(=O)(=O)c2cccs2)OCCCC[C@H](C)Oc2ccc(NS(=O)(=O)c3ccc(F)cc3)cc2C1=O,-2.3,0.5,-5.8,-58.9[16.7 µM],·,10.8[16.7 µM]
O=C(NCCCN1CCc2ccccc2C1)Nc1ccc(Cl)cc1,·,7.2,·,78.7*,-2.3,-0.8
COc1ccc(/C=N/Nc2ccc([N+](=O)[O-])cc2)cc1Cn1cc([N+](=O)[O-])cn1,·,·,·,·,98.3*,0.2
CC(=O)NC(=S)Nc1ccccc1N1CCN(C(=O)c2ccccc2)CC1,-0.8,0.9,6.7,10.2,3.6,1.5
COCC#Cc1ccc2c(c1)O[C@@H](CN(C)C(=O)NC(C)C)[C@H](C)CN([C@@H](C)CO)S2(=O)=O,0.9,-4.8,2.4,4.1[16.7 µM],·,-11.5[16.7 µM]
COc1cccc2cc(-c3ccnc(N)n3)oc12,-0.9,-17.5,-32.3*,-75.4,-3.4,-5.9
C[C@@H]1CN([C@H](C)CO)C(=O)c2cc(NS(C)(=O)=O)ccc2O[C@@H](C)CCCCO[C@@H]1CN(C)C(=O)C1CCCCC1,·,·,-3.1,8.4[16.7 µM],·,6.6[16.7 µM]
Nc1ncnc2c1ncn2C1OC(CO)C2OC21 (stereo unspecified),-1.3,6.3,2.5,-3.4,-5.0,·
CO[C@H]1CN(C)C(=O)c2ccc(NC(=O)c3ccc4c(c3)OCO4)cc2OC[C@@H](C)N(CC2CC2)C[C@H]1C,1.2,-10.2,-0.2,·,·,·
COc1cc(OC)c(NC2=CC(=O)C(=O)c3ccccc32)cc1Cl,-0.1,8.6,-24.4,-104.8,1.5,-0.2
CCCC[C@@H]1CNCCN1CCc1cc(C(F)(F)F)cc(C(F)(F)F)c1,-4.6,0.1,-58.4,39.2,-2.1,-5.8
COc1ccc(C2CC(c3ccncc3)=NN2c2ccc(S(N)(=O)=O)cc2)cc1 (stereo unspecified),37.1,-21.4,-9.8,-84.2,93.0*,8.9
Cc1ccc(S(=O)(=O)Nc2ccc3c(c2)CC(=O)N([C@@H](C)CO)C[C@H](C)[C@@H](CN(C)Cc2ccc(-c4ccccc4)cc2)O3)cc1,11.0,-0.2,-0.8,75.2*[16.7 µM],·,-25.3[16.7 µM]
Cc1cc(S(=O)(=O)NCCc2ccccc2)c(C)s1,·,9.1,·,-29.3,6.8,226.0*
COc1c(F)c(F)c(C(=O)Nc2ccc(N3CCN(Cc4ccccc4)CC3)cc2)c(F)c1F,·,·,·,64.6*,-8.9,-8.3
CCOC(=O)C1CCCN(C(=S)Nc2ccc(Nc3ccccc3)cc2)C1 (stereo unspecified),-10.2,7.3,-29.9*,-1.7,9.6,-8.6
SMILES,S100A4 MyoIIA,FN deposit inh,Ecoli rRNA inh,HIV Env fusion,Vif inh,miR122 inh
COc1ccccc1CNC(=O)C[C@H]1CC[C@@H]2[C@H](COC[C@H](O)CN2C(=O)Nc2ccc(F)cc2)O1,1.6,-1.7,1.0,-6.0[16.7 µM],·,2.9[16.7 µM]
C[C@@H]1CN([C@H](C)CO)C(=O)Cc2cc(NC(=O)Nc3cccc4ccccc34)ccc2O[C@@H]1CN(C)C(=O)Nc1cccc2ccccc12,-6.0,·,-0.6,4.4[16.7 µM],·,99.2*[16.7 µM]
Nc1nc(-c2ccc(-c3ccccc3)cc2)cs1,-1.3,-2.5,-25.3*,-168.2,-27.8,-10.3
CC(=O)N1CC2(C1)[C@@H](c1ccc(-c3ccccc3C)cc1)[C@H](CO)N2C(C)=O,·,·,0.9,·,·,·
C[C@@H]1CN([C@@H](C)CO)S(=O)(=O)c2ccc(-c3ccccc3)cc2O[C@H]1CN(C)S(C)(=O)=O,-8.0,5.4,-8.5,57.2*[16.7 µM],·,3.8[16.7 µM]
CCCCCCCCCCCCCCCC[n+]1ccc(C(N)=O)cc1,·,-15.6,·,?,-5.0,-8.4
COC(=O)/C(C#N)=C/c1c[nH]c2ccccc12,-2.5,5.2,-22.1*,-26.4,-3.2,·
O=[N+]([O-])c1cc(-c2nnc(Nc3ccccc3)c3ccccc23)ccc1N1CCOCC1,-5.3,-3.8,-5.6,10.1,·,·
C[C@@H]1CN([C@@H](C)CO)S(=O)(=O)c2ccc(C3=CCCC3)cc2O[C@@H]1CN(C)Cc1ccccc1,2.3,·,-17.8,43.6[16.7 µM],·,3.9[16.7 µM]
CCn1c(C)nc2cc(C(=O)NN=Cc3ccc([N+](=O)[O-])cc3)ccc21,-3.2,31.5*,-1.9,·,6.0,·
Cc1cc(C(=O)N/N=C/c2ccc(-c3ccc([N+](=O)[O-])cc3Cl)o2)n[nH]1,3.7,3.5,-31.8*,3.4,-4.5,·
CCOc1cc(S(=O)(=O)N(Cc2ccccc2)Cc2ccccc2)c(OCC)cc1-n1cnnn1,·,·,·,63.2*,-11.4,-4.2
CC1CCN(C(=S)c2ccc(O)cc2)CC1,·,-3.8,·,-32.7,5.8,248.3*
COc1cc2c(c(OC)c1OC)C(c1ccc(O)cc1)CC(=O)O2 (stereo unspecified),-3.0,·,-2.5,23.3,3.9,-0.2
O=C(Nc1ccccc1C(=O)O)c1cc(S(=O)(=O)N2CCCCCC2)ccc1Cl,-1.5,6.4,-43.5*,-1.1,-3.2,·
Cc1nn(Cc2c(F)c(F)c(F)c(F)c2F)c(C)c1NC(=O)c1ccc(COc2ccc(F)cc2)o1,·,12.4,·,67.1*,6.5,-1.9
O=C(C[C@H]1CC[C@H]2[C@@H](COC[C@H](O)CN2CC2CC2)O1)NCC1CC1,8.8,-13.6,-1.8,·,·,-6.5[16.7 µM]
Cc1cc(NC(=O)CS(=O)(=O)c2cn(Cc3ccc(F)cc3)c3ccccc23)no1,-0.2,4.8,1.2,79.3*,-5.0,6.0
